Source: article PMC4893637 (Theranostics, 2016)

Columns and labels:
[1] = target: Recombinant human PSMA (rhPSMA) (Homo sapiens, UniProt Q04609); assay: NAALADase assay; format: biochemical
[2] = target: PSMA positive LNCaP cells (Homo sapiens, UniProt Q04609); assay: Internalization assay on LNCaP cells; format: cell-based; conditions: 30 nM radiolabeled compound, 45 min; 177Lu-labeled, except CIM 99mTc-labeled
Outline: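 Poly-L-lysine-coated wells were seeded with 10⁵ LNCaP cells in RPMI (10% FCS, 1% L-glutamine) and held overnight at 37 °C. Cells took up 30 nM radiolabelled test compound in Opti-MEM for 45 min at 37 °C or 4 °C, with 2-PMPA block or DMSO, in triplicate. Surface-bound tracer came off in two 5-min 50 mM glycine pH 2.8 washes and internalized tracer in 0.3 M NaOH lysate. All fractions were gamma-counted against a ligand standard.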

[3] = system: BALB/c nude mouse LNCaP xenograft; assay: MicroPET in LNCaP xenograft mouse; format: in vivo; conditions: 68Ga-labeled, i.v.
Outline: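 Purified 68Ga-labelled test conjugates (50 MBq/nmol) were sterile-filtered and 100 µl injected into the tail vein of BALB/c nude mice bearing LNCaP xenografts under 2% sevoflurane. Two tracers were compared in the same mouse. Blocking used 100-fold excess of unlabelled compound, imaged 2 h post-injection.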

PSMA positive LNCaP cells, sequence (Q04609 whole entry): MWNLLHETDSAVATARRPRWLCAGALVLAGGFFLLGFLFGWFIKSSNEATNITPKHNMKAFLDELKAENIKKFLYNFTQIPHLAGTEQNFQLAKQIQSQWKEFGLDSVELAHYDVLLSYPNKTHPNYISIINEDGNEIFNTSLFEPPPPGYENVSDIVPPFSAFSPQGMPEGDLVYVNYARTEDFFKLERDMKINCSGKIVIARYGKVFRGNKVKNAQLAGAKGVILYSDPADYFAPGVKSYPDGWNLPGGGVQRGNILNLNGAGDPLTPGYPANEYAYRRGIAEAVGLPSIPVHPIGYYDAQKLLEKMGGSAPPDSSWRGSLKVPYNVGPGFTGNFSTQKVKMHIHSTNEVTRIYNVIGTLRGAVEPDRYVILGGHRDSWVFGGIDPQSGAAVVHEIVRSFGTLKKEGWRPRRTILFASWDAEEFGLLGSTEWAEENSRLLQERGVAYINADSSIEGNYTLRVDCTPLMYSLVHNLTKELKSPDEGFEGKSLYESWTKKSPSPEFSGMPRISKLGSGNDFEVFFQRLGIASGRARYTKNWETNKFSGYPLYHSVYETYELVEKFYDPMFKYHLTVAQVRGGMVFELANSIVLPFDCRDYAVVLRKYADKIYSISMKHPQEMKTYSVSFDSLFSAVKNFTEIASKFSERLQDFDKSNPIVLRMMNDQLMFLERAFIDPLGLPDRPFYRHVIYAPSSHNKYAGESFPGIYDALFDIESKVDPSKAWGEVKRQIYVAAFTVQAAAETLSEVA
Recombinant human PSMA (rhPSMA), sequence (Q04609 whole entry): as above

IC50 [1]: 0.8 ± 0.3 nM
Absolute value of compound inside of the cells (amount internalized) [2]: 3.7 ± 4.6%
Time after which the amount in the tumor begins to decrease [3]: approximately 15 min
SMILES: O=C(O)CC[C@H](NC(=O)N[C@@H](CCCCNC(=O)[C@H](Cc1ccc2ccccc2c1)NC(=O)[C@H]1CC[C@H](CNC(=O)CN2CCN(CC(=O)O)CCN(CC(=O)O)CCN(CC(=O)O)CC2)CC1)C(=O)O)C(=O)O [DOTA conjugate]
